Data: ChEMBL document CHEMBL4732188, “SARs of a novel series of s-triazine compounds targeting vimentin to induce methuotic phenotype” (Eur J Med Chem, 2021)
Active and inactive are the calls of the source. The calls are words filed in the database; no cut-off is given here.

Assays:
U-87 MG = test: Antiproliferative activity against human U87 cells assessed as reduction in cell growth incubated for 4 days by cell-titer glo assay; format: functional, cell-based, U-87MG ATCC; details: 96 h
Method in brief: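 Cells grown in RPMI1640 with 10% FBS, 2 mM glutamine and penicillin-streptomycin at 37 °C, 5% CO₂. Viability read as ATP by CellTiter-Glo luminescence. IC50 as mean ± SD from triplicate experiments.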

U-87MG ATCC [1] = test: Induction of vacuolization in human U87 cells at 1 uM by microscopic analysis
U-87MG ATCC [2] = test: Induction of methuosis in human U87 cells assessed as increase in number of cytoplasmic vacuoles at 10 nM measured after 24 hrs by […] staining based microscopic analysis; format: functional, cell-based
Method in brief: (§1)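 U87 cells were cultured in RPMI1640 with 10% FBS at 37 °C, 5% CO₂, and compound-treated for 24 h across 0.01-10. Cytoplasmic vacuolization was imaged by microscopy, with time-lapse confocal tracking of vesicle movement, vacuole fusion, cell rounding and disintegration. Macropinocytic origin was checked by lucifer yellow uptake and by staining with ER and Golgi markers.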

U-87MG ATCC [3] = test: Induction of methuosis in human U87 cells assessed as disintegrated cytoplasmic vacuoles at 10 nM measured after 24 hrs by […] staining based microscopic analysis; format: functional, cell-based; method in brief: as §1
U-87MG ATCC [4] = test: Induction of methuosis in human U87 cells assessed as rounded cytoplasmic vacuoles at 10 nM measured after 24 hrs by […] staining based microscopic analysis; format: functional, cell-based; method in brief: as §1
U-87MG ATCC [5] = test: Induction of vacuolization in human U87 cells at 31.6 nM incubated for 4 days by microscopic analysis; format: functional, cell-based; details: time 4.0 day
Method in brief: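 Cytoplasmic vacuolization was first screened visually by microscope in U87 cells treated with each compound at 1. Positive compounds were then titrated down to 0.01. Each was scored by its minimal effective concentration: 5 if vacuoles were significant at 10 nM, 4 at 31.6 nM, and so on downward.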

U-87MG ATCC [6] = test: Induction of methuosis in human U87 cells assessed as macropinocytosis by measuring cytoplasmic vacuolization at 10 nM incubated for 24 hrs by […] staining based confocal microscopic analysis; format: functional, cell-based; method in brief: as §1
U-87MG ATCC [7] = test: Induction of methuosis in human U87 cells assessed as increase in size of cytoplasmic vacuoles at 10 nM measured after 24 hrs by […] staining based microscopic analysis; format: functional, cell-based; method in brief: as §1
U-87MG ATCC [8] = test: Induction of methuosis in human U87 cells assessed as increase in intracellular vacuolization in para nuclear region at 10 nM measured < 2 hrs by microscopic analysis; format: functional, cell-based; details: time hrs <2
U-87MG ATCC [9] = test: Induction of methuosis in human U87 cells assessed as increase in accumulation of small vesicles at 10 nM measured after 24 hrs by […] staining based microscopic analysis; format: functional, cell-based; method in brief: as §1
Vimentin (Homo sapiens) = Vimentin (Homo sapiens) (UniProt P08670); test: Binding affinity to vimentin in human U87 cells at 100 nM incubated for 2 hrs by MALDI-MS/MS analysis; format: cell-based
Sequence of Vimentin (Homo sapiens) (P08670 whole entry): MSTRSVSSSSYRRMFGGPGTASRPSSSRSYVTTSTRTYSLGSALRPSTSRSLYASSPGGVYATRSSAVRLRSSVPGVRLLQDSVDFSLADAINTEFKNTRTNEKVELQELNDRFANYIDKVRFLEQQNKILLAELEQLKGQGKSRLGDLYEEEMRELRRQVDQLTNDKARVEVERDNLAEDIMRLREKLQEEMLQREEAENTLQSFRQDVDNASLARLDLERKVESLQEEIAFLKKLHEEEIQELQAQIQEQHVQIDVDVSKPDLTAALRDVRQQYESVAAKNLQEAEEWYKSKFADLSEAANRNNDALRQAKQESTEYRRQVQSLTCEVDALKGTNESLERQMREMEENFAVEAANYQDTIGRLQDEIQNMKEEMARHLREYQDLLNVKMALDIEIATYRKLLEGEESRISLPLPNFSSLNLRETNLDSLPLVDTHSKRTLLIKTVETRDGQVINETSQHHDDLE
Method in brief: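 Live U87 cells treated with the alkyne photoaffinity probe at 100 nM (DMSO control), then UV irradiated (315-385 nm, 30 min) through the flask bottom. Lysed in Hepes buffer pH 7.5 and click-reacted with biotin-N₃ (1 mM CuSO₄, 1 mM TCEP). Streptavidin-agarose enrichment, 10% SDS-PAGE separation, then LC-MS/MS identification.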

HepG2 = test: Induction of vacuolization in human HepG2 cells at 100 nM by microscopic analysis; format: functional, cell-based
OVCAR-3 = test: Induction of vacuolization in human OVCAR-3 cells at 100 nM by microscopic analysis; format: functional, cell-based
SK-MEL-28 = test: Induction of vacuolization in human SK-MEL-28 cells at 100 nM by microscopic analysis; format: functional, cell-based
LNCaP = test: Induction of vacuolization in human LNCaP cells at 100 nM by microscopic analysis; format: functional, cell-based
NCI-H522 = test: Induction of vacuolization in human NCI-H522 cells at 100 nM by microscopic analysis; format: functional, cell-based
HCT-15 = test: Induction of vacuolization in human HCT-15 cells at 100 nM by microscopic analysis; format: functional, cell-based

Row | SMILES | IC50 (U-87 MG) [nM] | Activity (U-87MG ATCC [1]) | other results
1 | O=C(Nc1ccc(Nc2nc(/C=C/c3ccccc3)nc(N3CCOCC3)n2)cc1)Nc1ccc(C(=O)NCCN2CCOCC2)cc1 | 550 | Active | –
2 | O=C(Nc1ccc(Cl)cc1)Nc1ccc(Nc2nc(/C=C/c3ccccc3)nc(N3CCOCC3)n2)cc1 | 4790 | Active | Activity (U-87MG ATCC [2]): Active; Activity (U-87MG ATCC [3]): Active; Activity (U-87MG ATCC [4]): Active; Activity (U-87MG ATCC [5]): Active; Activity (U-87MG ATCC [6]): Active; Activity (U-87MG ATCC [7]): Active; Activity (U-87MG ATCC [8]): Active; Activity (U-87MG ATCC [9]): Active
3 | CN(C)CCNC(=O)c1ccc(NC(=O)Nc2ccc(Nc3nc(/C=C/c4ccccc4)nc(N4CCOCC4)n3)cc2)cc1 | 2480 | Active | –
4 | CN1CCN(C(=O)c2ccc(NC(=O)Nc3ccc(Nc4nc(/C=C/c5ccccc5)nc(N5CCOCC5)n4)cc3)cc2)CC1 | 230 | Active | –
5 | O=C(Nc1ccc(Cl)cc1)Nc1ccc(Nc2nc(/C=C/c3cccc([N+](=O)[O-])c3)nc(N3CCCC3)n2)cc1 | 4470 | inactive | –
6 | C#CCCC1(CCNC(=O)c2ccc(NC(=O)Nc3ccc(Nc4nc(/C=C/c5ccccc5)nc(N5CCOCC5)n4)cc3)cc2)N=N1 | – | – | Activity (U-87MG ATCC [5]): Active; Activity (Vimentin (Homo sapiens)): Active
7 | O=C(Nc1ccc(F)cc1)Nc1ccc(Nc2nc(/C=C/c3ccccc3)nc(N3CCOCC3)n2)cc1 | 4750 | Active | –
8 | CN1CCN(c2nc(/C=C/c3cccc([N+](=O)[O-])c3)nc(Nc3ccc(NC(=O)Nc4ccc(Cl)cc4)cc3)n2)CC1 | 1210 | inactive | –
9 | O=C(Nc1ccc(F)cc1)Nc1ccc(Nc2nc(/C=C/c3cccc(Cl)c3)nc(N3CCOCC3)n2)cc1 | 1330 | Active | –
10 | O=C(Nc1ccc(Cl)cc1)Nc1ccc(Nc2nc(/C=C/c3cccc([N+](=O)[O-])c3)nc(N3CCOCC3)n2)cc1 | 1710 | Active | Activity (HepG2): Active; Activity (OVCAR-3): Active; Activity (SK-MEL-28): Active; Activity (LNCaP): Active; Activity (NCI-H522): Active; Activity (HCT-15): Active
11 | CC1CCN(C(=O)c2ccc(NC(=O)Nc3ccc(Nc4nc(/C=C/c5ccccc5)nc(N5CCOCC5)n4)cc3)cc2)CC1 | 870 | Active | –
12 | O=C(Nc1ccc(F)cc1)Nc1ccc(Nc2nc(/C=C/c3ccc(Cl)cc3)nc(N3CCOCC3)n2)cc1 | 2500 | Active | –
13 | O=C(Nc1ccc(Cl)cc1)Nc1cccc(Nc2nc(/C=C/c3cccc(Cl)c3)nc(N3CCOCC3)n2)c1 | 2200 | inactive | –
14 | O=C(Nc1ccc(Nc2nc(/C=C/c3ccc(Cl)cc3)nc(N3CCOCC3)n2)cc1)Nc1cccc(F)c1 | 4410 | Active | –
15 | O=C(Nc1ccc(Cl)cc1)Nc1cccc(Nc2nc(/C=C/c3ccccc3)nc(N3CCOCC3)n2)c1 | 1000 | inactive | –
16 | O=C(Nc1ccc(Nc2nc(/C=C/c3ccccc3)nc(N3CCOCC3)n2)cc1)Nc1ccc(C(=O)NCCN2CCCC2)cc1 | 1430 | Active | –
17 | CN(C)CCCNC(=O)c1ccc(NC(=O)Nc2ccc(Nc3nc(/C=C/c4ccccc4)nc(N4CCOCC4)n3)cc2)cc1 | 2310 | Active | –
18 | O=C(Nc1ccc(F)cc1)Nc1ccc(Nc2nc(/C=C/c3cccc([N+](=O)[O-])c3)nc(N3CCOCC3)n2)cc1 | 1110 | Active | –
19 | O=C(Nc1ccc(Cl)cc1)Nc1ccc(Nc2nc(/C=C/c3cccc([N+](=O)[O-])c3)nc(N3CC(O)C3)n2)cc1 | 1320 | inactive | –
20 | CN(C)C(=O)c1ccc(NC(=O)Nc2ccc(Nc3nc(/C=C/c4ccccc4)nc(N4CCOCC4)n3)cc2)cc1 | 530 | Active | –
21 | O=C(Nc1ccc(Nc2nc(/C=C/c3ccccc3)nc(N3CCOCC3)n2)cc1)Nc1ccc(C(=O)NCCN2CCCCC2)cc1 | 1110 | Active | –
22 | O=C(Nc1ccc(Cl)cc1)Nc1cccc(Nc2nc(/C=C/c3cccc([N+](=O)[O-])c3)nc(N3CCOCC3)n2)c1 | 3660 | inactive | –
23 | CN(C)c1nc(/C=C/c2cccc([N+](=O)[O-])c2)nc(Nc2ccc(NC(=O)Nc3ccc(Cl)cc3)cc2)n1 | 5120 | inactive | –
